From article PMC5034689 (Molecular Metabolism, 2016)

How the values were obtained:
Recombinant human IP6K1 = Recombinant human IP6K1 (Homo sapiens, UniProt Q92551); assay: IP6K1 activity assay in vitro, radiochemical assay; type: biochemical; settings: TNP 1 μM
Summary of the method: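 Recombinant human IP6K1 (100 ng) was incubated 1 h in 20 mM Tris pH 7.4 with 5 mM MgCl2, 2 nmol IP6, [3H]IP6 (130 nCi), 1 mM ATP and 1 mM DTT, plus DMSO or 1 μM test compound. 5-IP7 was resolved by HPLC, with activity expressed relative to DMSO (100%). Run in triplicate.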

[1] = Plasma and tissue availability after a single intraperitoneal TNP injection; type: in vivo, mice
Summary of the method: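 Chow-fed mice received a single i.p. injection (20 mg/kg) in DMSO:Tween 80:water (1:1:8). Plasma levels were followed 1–6 h after dosing. Liver, skeletal muscle, white and brown adipose tissue and brain were collected 6 h after dosing to measure tissue concentrations.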

HFD-fed mice = assay: Long-term TNP for protection against DIO; type: in vivo, C57BL6 mice
Summary of the method: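 Male C57BL6 mice, chow-fed to 2 months of age, started HFD together with daily injections (10 mg/kg; vehicle DMSO:Tween 80:water 1:1:8) for 10 weeks, n = 6/group, 23 °C. Body weight was recorded weekly. In week 5, CLAMS ran 36 h acclimatization then 48 h of VO2, VCO2 and locomotor recording. RER = VCO2/VO2, and EE was normalized to lean mass. Week-7 food intake was measured by BioDAQ (2 days acclimatization, 4 days recorded).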

IP6K1-KO mice = assay: Long-term TNP for reversal of DIO in IP6K1-KO mice; type: in vivo
Summary of the method: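 Inbred IP6K1-KO mice (seventh generation) and WT littermates, n = 4/group, received HFD for 8 weeks, then daily injections (10 mg/kg) with continued HFD for 10 weeks. GTT was done at week 5: 5 h fast, glucose 2 g/kg i.p., tail-vein glucometer readings including time 0. After 10 weeks, fat, lean and fluid masses were measured by LF-NMR, and mice were sacrificed after a 5 h fast.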

DIO mice = assay: Single dose of TNP in DIO mice; type: in vivo
Summary of the method: (§1)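 Chow-fed lean or DIO mice (n = 4/group) received one 20 mg/kg injection, were fasted 5 h, then given GTT (glucose 2 g/kg i.p., tail-vein glucometer from time 0). Mice were then sacrificed for tissues and cardiac-puncture serum. Insulin was measured by ultra-sensitive ELISA and TAG by a metabolic core. Akt S473 was immunoblotted (T308 also in IWAT), with densitometry n = 3.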

lean/CD-fed mice = assay: Single dose of TNP in chow; type: in vivo; settings: single dose 20 mg/kg BW
Summary of the method: as §1

IP6Ks = settings: cited from earlier work
MIN6 cells = settings: cited from earlier work
[2] = test system: human promyelocytic leukemia (HL60) cells; settings: cited from earlier work
cortical neurons = settings: cited from earlier work
[3] = 10 mg/kg BW daily, 5th week, CLAMS

Chain of Recombinant human IP6K1 (Q92551 whole entry): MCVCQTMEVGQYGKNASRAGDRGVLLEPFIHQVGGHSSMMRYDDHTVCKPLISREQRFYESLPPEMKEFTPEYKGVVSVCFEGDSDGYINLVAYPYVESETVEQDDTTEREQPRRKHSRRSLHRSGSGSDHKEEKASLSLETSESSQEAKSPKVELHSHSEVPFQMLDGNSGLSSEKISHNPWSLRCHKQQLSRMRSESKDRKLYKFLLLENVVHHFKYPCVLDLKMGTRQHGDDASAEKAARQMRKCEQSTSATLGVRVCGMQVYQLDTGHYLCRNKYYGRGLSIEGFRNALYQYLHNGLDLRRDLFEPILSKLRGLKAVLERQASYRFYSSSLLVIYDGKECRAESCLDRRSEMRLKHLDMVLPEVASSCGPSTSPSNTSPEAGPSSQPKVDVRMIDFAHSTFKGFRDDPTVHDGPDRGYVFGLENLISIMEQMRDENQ

SMILES: O=[N+]([O-])c1ccc(CNc2nc(NCc3cccc(C(F)(F)F)c3)nc3[nH]cnc23)cc1 [TNP, N6-(4-nitrobenzyl)-N2-(3-(trifluoromethyl)benzyl)-9H-purine-2,6-diamine]
- IP6K1 catalytic activity (Recombinant human IP6K1): blocks the catalytic activity of IP6K1
- Crossing of the BBB ([1]; mice): does not efficiently cross the BBB
- half-life ([1]; mouse, plasma, ip, 20 mg/kg): ~6 h
- TNP concentration in plasma ([1]; single dose 20 mg/kg i.p., chow fed mice, 1–6 h post-treatment): 5 to 10 µM
- Lean mass (HFD-fed mice; 10 mg/kg BW daily): unaltered
- Average RER (HFD-fed mice; [3]): unaltered
- Average activity (HFD-fed mice; [3]): unaltered
- Energy expenditure (EE) (HFD-fed mice; [3]): higher EE especially during nighttime
- VO2 consumption (HFD-fed mice; [3]): higher VO2 consumption
- Daily energy intake (HFD-fed mice; 10 mg/kg BW daily, 7th week, vs vehicle): similar
- Glucose disposal following glucose (GTT) and insulin injections (ITT) (HFD-fed mice; 10 mg/kg BW daily, 8th and 9th week): efficient glucose disposals
- Body weight gain (HFD-fed mice; 10 mg/kg BW daily, after 10 weeks (injection stopped)): 2.9 g
- Body weight (HFD-fed mice; 10 mg/kg BW daily, after 10 weeks of HFD and TNP): 27.8 g
- Glucose disposal following glucose injection (GTT) (HFD-fed mice; 2 weeks after TNP withdrawal): efficient glucose disposal
- Body weight gain (HFD-fed mice; 18-week, eight weeks after TNP withdrawal): 19.3 g
- Body weight (HFD-fed mice; 18-week, eight weeks after TNP withdrawal, HFD continued): 44.3 g
- Glucose tolerance (GTT) (HFD-fed mice; four weeks after TNP withdrawal): become glucose intolerant
- Body weight (HFD-fed mice; onset of the experiment (before treatment)): 24.9 g
- Weight gain during the withdrawal period (HFD-fed mice; weeks 10 to 18, TNP-withdrawn mice): 16.4 g
- TNP mediated weight loss (IP6K1-KO mice; 10 mg/kg BW daily, 10 weeks): resistant to Rev-TNP mediated weight loss
- Total fat, lean, and fluid masses (IP6K1-KO mice; 10 mg/kg BW daily, 10 weeks): unaltered
- Body weight (IP6K1-KO mice; 10 mg/kg BW daily, after 10-week of treatment): ~33 g
- Glucose disposal (GTT) (IP6K1-KO mice; after 5 weeks of TNP treatment): not altered
- Blood glucose level (DIO mice; single dose 20 mg/kg BW): significantly reduces
- Glucose tolerance (GTT) (DIO mice; single dose 20 mg/kg BW): significantly improves
- HFD induced increase in serum insulin (DIO mice; single dose 20 mg/kg BW): slightly reduces
- Serum TAG level (DIO mice; single dose 20 mg/kg BW): does not influence
- Serum cholesterol, HDL, and LDL levels (DIO mice; single dose 20 mg/kg BW): slightly reduces
- Increase in Akt S473 phosphorylation in IWAT, soleus muscle and liver (DIO mice; single injection 20 mg/kg BW, phospho S473/total Akt, ImageJ): 2–3 fold
- Akt phosphorylation at S473 in liver and EWAT (lean/CD-fed mice): does not alter
- Glucose disposal (GTT) (lean/CD-fed mice): does not influence
- Potency on IP6Ks over IP3-3K (IP6Ks): 70 fold
- Insulin secretion (MIN6 cells): reduces insulin secretion
- Ca2+ levels [2]: slightly elevates
- Cytosolic Zn2+ levels (cortical neurons): slightly elevates
